# Activity calls are given as the source filed them. The calls are words filed in the database; no cut-off is given here.
# Columns and labels:
# [1] = test system: NCI-H460; assay: Cytotoxicity against human NCI-H460 cells after 1 hr; assay type: functional, cell-based; conditions: NCI-H460, 1 h
# Method in brief: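 Cells harvested at 72 h and counted by Coulter counter. IC50 is the concentration giving 50% less growth than untreated control, as mean of three assays.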
# [2] = target: T1, DNA topoisomerase 1 (Homo sapiens) (UniProt P11387); assay: Effect on stabilization of human recombinant topoisomerase 1-mediated DNA cleavage after 30 mins
# T1 sequence (whole entry): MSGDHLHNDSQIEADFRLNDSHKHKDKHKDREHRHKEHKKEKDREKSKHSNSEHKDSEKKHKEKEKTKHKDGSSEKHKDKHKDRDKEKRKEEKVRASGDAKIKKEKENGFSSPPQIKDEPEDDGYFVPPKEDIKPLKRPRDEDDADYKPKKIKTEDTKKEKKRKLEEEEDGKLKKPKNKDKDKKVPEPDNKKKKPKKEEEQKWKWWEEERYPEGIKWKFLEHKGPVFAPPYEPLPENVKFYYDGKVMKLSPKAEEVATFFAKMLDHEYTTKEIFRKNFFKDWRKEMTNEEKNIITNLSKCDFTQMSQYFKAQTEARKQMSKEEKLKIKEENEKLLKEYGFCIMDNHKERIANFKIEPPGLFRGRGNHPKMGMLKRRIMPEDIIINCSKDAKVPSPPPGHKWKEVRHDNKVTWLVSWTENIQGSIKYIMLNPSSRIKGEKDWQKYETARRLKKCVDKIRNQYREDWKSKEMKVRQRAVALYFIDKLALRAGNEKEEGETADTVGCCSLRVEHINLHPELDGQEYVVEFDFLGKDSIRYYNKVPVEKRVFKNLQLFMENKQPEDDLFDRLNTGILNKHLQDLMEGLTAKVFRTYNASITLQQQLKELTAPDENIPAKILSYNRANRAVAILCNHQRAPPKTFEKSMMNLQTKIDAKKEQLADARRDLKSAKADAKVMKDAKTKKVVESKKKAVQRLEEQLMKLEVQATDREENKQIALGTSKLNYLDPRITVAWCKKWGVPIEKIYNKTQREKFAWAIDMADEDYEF
# Method in brief: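 3'-end-labelled 751-bp BamHI–EcoRI SV40 DNA fragment (20,000 cpm/sample) with 640 ng full-length human recombinant topo I. Buffer: 10 mM Tris–HCl pH 7.6, 150 mM KCl, 5 mM MgCl2, 15 µg/ml BSA, 0.1 mM DTT. Drug at 1, 10, 50 µM, 30 min at 37 °C. Stopped with 0.5% SDS/0.3 mg/ml proteinase K, 45 min at 42 °C. Denaturing 8% polyacrylamide gel.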
# [3] = target: T1, DNA topoisomerase 1 (Homo sapiens); assay: Inhibition of human recombinant topoisomerase 1 assessed as DNA plasmid relaxation after 30 mins
# Method in brief: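 Supercoiled pBR322 DNA (200 ng) with purified topo I in 20 mM Tris–HCl pH 7.6, 150 mM KCl, 5 mM MgCl2, 0.1 mM EDTA, 0.1 mM DTT, 0.5 µg/ml BSA. Compound at 1, 10, 50 µM, 30 min at 37 °C. Stopped with SDS/proteinase K at 42 °C for 45 min. Run on 0.8% agarose, ethidium bromide stained.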
Activity [2],Activity [3],Structure (SMILES),IC50 [1] [µM]
Active,,COc1cccc2c1C(=O)c1c(OCCN(C)C)cccc1C2=O,> 100
Active,inactive,Cc1cc(=O)c2ccc3c(c2o1)C(=O)c1c(O)cccc1C3=O,5.5
,,COc1cccc2c1C(=O)c1c(ccc3c(=O)cc(-c4ccccc4)oc13)C2=O,> 100
,,Cc1cc(=O)c2ccc3c(c2o1)C(=O)c1c(O)ccc([N+](=O)[O-])c1C3=O,9.1
,,COc1cc(OC)c2c(c1)C(=O)c1cc(OC)c3c(=O)cc(C)oc3c1C2=O,> 100
,,O=C1c2cccc(O)c2C(=O)c2c1ccc1c(=O)cc(-c3ccccc3)oc21,7.06
,,COc1cccc2c1C(=O)c1c(ccc3c(=O)cc(C)oc13)C2=O,> 260
,inactive,Cc1oc2c3c(ccc2c(=O)c1Br)C(=O)c1ccc(Br)c(O)c1C3=O,4.95
Active,,COc1cccc2c1C(=O)c1c(O)cccc1C2=O,> 100
,,Cc1cc(=O)c2c(O)cc3c(c2o1)C(=O)c1c(O)cc(O)cc1C3=O [TOPOPYRONE C],29.5
,,CC[C@@]1(O)C(=O)OCc2c1cc1n(c2=O)Cc2cc3c(CN(C)C)c(O)ccc3nc2-1 [TOPOTECAN],1.18
,,Cc1oc2c3c(ccc2c(=O)c1Br)C(=O)c1cccc(O)c1C3=O,6.5
,,Cc1cc(=O)c2ccc3c(c2o1)C(=O)c1c(OCCN(C)C)cccc1C3=O,7.15
Active,,COc1cccc2c1C(=O)c1c(O)ccc([N+](=O)[O-])c1C2=O,160

# — ChEMBL document CHEMBL1141506, “Synthesis and cytotoxic activity of a new series of topoisomerase I inhibitors” (Bioorg Med Chem Lett, 2008)
